Measurements: ChEMBL document CHEMBL1134739, “Synthesis, biological activity and comparative analysis of DNA binding affinities and human DNA topoisomerase I inhibitory activities of novel 12-alkoxy-benzo[c]phenanthridinium salts” (Bioorg Med Chem Lett, 2001)

Tests used:
[1] = test system: Nucleic Acid; assay: Compound was tested for its binding affinity towards poly(AT); type: nucleic-acid assay
Outline: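 Double-stranded poly(dA-dT)·poly(dA-dT) concentration set using a molar extinction coefficient of 13,900 M^-1 cm^-1. Binding was followed by recording UV–vis spectra.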

[2] = test system: HT-29; assay: (§1) Compound was tested for cytotoxicity against HT-29 human solid tumor cell line; type: functional, cell-based
Outline: (§2)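 MTT assay: drugs added 24 h after plating at nine concentrations; cells grown 72 h with drug, then MTT (2.5 mg/mL solution in PBS) added for 3 h. Formazan dissolved in DMSO, absorbance read at 570 nm. IC50 taken from dose/inhibition curves.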

[3] = test system: Nucleic Acid; assay: Compound was tested for its binding affinity towards calf thymus DNA; type: nucleic-acid assay; settings: Bos taurus
Outline: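 Calf thymus DNA concentration set using a molar extinction coefficient of 13,200 M^-1 cm^-1. Binding was followed by recording UV–vis spectra.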

[4] = test system: MCF7; assay: (§3) Compound was tested for cytotoxicity against MCF-7 human solid tumor cell line; type: functional, cell-based; outline: as §2
[5] = test system: Caov-3 cell line; assay: (§4) Compound was tested for cytotoxicity against CaOv3 human solid tumor cell line; type: functional, cell-based; outline: as §2
[6] = test system: Nucleic Acid; assay: Compound was tested for its binding affinity towards poly(GC); type: nucleic-acid assay
Outline: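 Double-stranded poly(dG-dC)·poly(dG-dC) concentration set using a molar extinction coefficient of 13,200 M^-1 cm^-1. Binding was followed by recording UV–vis spectra.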

[7] = test system: A549; assay: (§5) Compound was tested for cytotoxicity against A-549 human solid tumor cell line; type: functional, cell-based; outline: as §2
[8] = test system: MCF7; assay: Compound was tested for cytotoxicity against MCF-7 human solid tumor cell line; NA=Not active; type: functional, cell-based
Outline: (§6)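 MTT assay on adherent solid tumor lines. Drug added 24 h after plating at nine concentrations, then 72 h growth with drug. MTT (2.5 mg/mL solution in PBS) added for 3 h, medium aspirated, formazan dissolved in DMSO, absorbance read at 570 nm. IC50 taken from dose/inhibition curves.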

[9] = test system: Caov-3 cell line; assay: Compound was tested for cytotoxicity against CaOv3 human solid tumor cell line; NA=Not active; type: functional, cell-based; outline: as §6
[10] = test system: A549; assay: as §5; type: functional
[11] = test system: Caov-3 cell line; assay: as §4; type: functional; outline: as §2
[12] = test system: HT-29; assay: as §1; type: functional
[13] = test system: MCF7; assay: as §3; type: functional

## COc1cc2c(ccc3c4cc(OC)c(OC)cc4c[n+](C)c23)cc1O [FAGARONINE]
[1]
  K: 1e+06 M⁻¹
[2]
  IC30: 9 µM
[3]
  K: 1e+06 M⁻¹
[4]
  IC50: 4 µM
[5]
  IC50: 0.5 µM
[6]
  K: 1.1e+06 M⁻¹
[7]
  IC50: 0.1 µM

## CCOc1cc2c3cc(OC)c(OC)cc3c[n+](C)c2c2cc(OC)c(O)cc12.[I-]
[1]
  K: 300000 M⁻¹
[2]
  IC30: 5 µM
[8]
  IC50: Not Active
[9]
  IC50: Not Active
[3]
  K: 250000 M⁻¹
[6]
  K: 60000 M⁻¹

## CCOc1cc2c3cc(OC)c(OC)cc3c(C)[n+](C)c2c2cc(OC)c(OC)cc12
[1]
  K: 700000 M⁻¹
[10]
  IC30: 10 µM
[3]
  K: 700000 M⁻¹
[11]
  IC30: 10 µM
[6]
  K: 50000 M⁻¹
[12]
  IC30: 9 µM
[13]
  IC30: 1 µM

## CCOc1cc2c3cc(OC)c(OC)cc3c[n+](C)c2c2cc(OC)c(OC)cc12
[1]
  K: 2.5e+06 M⁻¹
[2]
  IC30: 2 µM
[3]
  K: 250000 M⁻¹
[11]
  IC30: 0.5 µM
[4]
  IC50: 2 µM
[6]
  K: 100000 M⁻¹
[7]
  IC50: 0.08 µM

## CCOc1cc2c3cc(OC)c(OC)cc3c[n+](C)c2c2cc(OC)c(OS(C)(=O)=O)cc12.CS(=O)(=O)[O-]
[1]
  K: 50000 M⁻¹
[8]
  IC50: Not Active
[9]
  IC50: Not Active
[3]
  K: 250000 M⁻¹
[6]
  K: 53000 M⁻¹
[12]
  IC30: 1 µM
[7]
  IC50: 0.5 µM
